Results: PMC8669655 (ACS Infectious Diseases, 2021)
Values after ≈ are worked out from the molar mass of the structure shown. “Also recorded” adds a separate entry of the source. Blank lines part the entries; values can stand above or below the compound they belong to.

How the values were obtained:
[1] = system: E. coli BW25113; assay: MIC assay; format: cell-based; settings: Escherichia coli
Outline: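 Broth microdilution per CLSI in LB. Test compound serially diluted twofold from a 2× stock. Inoculum from a single blood-agar colony, grown in LB at 37 °C to OD600 0.5, diluted to 2.0 × 10^6 CFU/mL stock, then added 1:1. Plates sealed with breathable seal, incubated 20 h at 37 °C, 600 rpm. MIC read visually after brief centrifugation. Six growth and six sterility controls.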

[2] = system: E. coli ATCC25922; assay: Checkerboard assay with rifampicin; format: cell-based, Escherichia coli; settings: E. coli ATCC25922 (wild-type)
Outline: (§1)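 Broth microdilution checkerboard in LB: serial dilutions of test compound and rifampicin combined, in triplicate. Inoculum from a single blood-agar colony, grown in LB at 37 °C to OD600 0.5, diluted to 2.0 × 10^6 CFU/mL stock, 50 μL added per 100 μL well. Sealed plates incubated 20 h, 37 °C, 600 rpm shaking. OD600 read after resuspension. FICI from MICs alone and in combination; ≤0.5 taken as synergy.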

[3] = system: E. coli W3110; assay: Checkerboard assay with rifampicin; format: cell-based, Escherichia coli; settings: E. coli W3110 (wild-type)
Outline: as §1

[4] = system: E. coli 552060.1; assay: Checkerboard assay with rifampicin; format: cell-based, Escherichia coli; settings: E. coli 552060.1 (wild-type clinical isolate)
Outline: as §1

[5] = system: E. coli EQASmcr-1 (EQAS 2016 412016126); assay: Checkerboard assay with rifampicin; format: cell-based, Escherichia coli; settings: E. coli EQASmcr-1 (polymyxin-resistant)
Outline: as §1

[6] = system: E. coli EQASmcr-2 (EQAS 2016 KP37); assay: Checkerboard assay with rifampicin; format: cell-based, Escherichia coli; settings: E. coli EQASmcr-2 (polymyxin-resistant)
Outline: as §1

[7] = system: E. coli EQASmcr-3 (EQAS 2017 2013-SQ352); assay: Checkerboard assay with rifampicin; format: cell-based, Escherichia coli; settings: E. coli EQASmcr-3 (polymyxin-resistant), listed as pentamidine (1)
Outline: as §1

[8] = system: A. baumannii ATCC17978; assay: Checkerboard assay with rifampicin; format: cell-based, Acinetobacter baumannii; settings: listed as pentamidine (1)
Outline: as §1

[9] = system: K. pneumoniae ATCC13883; assay: Checkerboard assay with rifampicin; format: cell-based, Klebsiella pneumoniae; settings: listed as pentamidine (1)
Outline: as §1

[10] = system: P. aeruginosa ATCC27853; assay: Checkerboard assay with rifampicin; format: cell-based, Pseudomonas aeruginosa; settings: listed as pentamidine (1)
Outline: as §1

[11] = system: E. coli BW25113; assay: OM permeabilization assay using NPN; format: cell-based, Escherichia coli; settings: 60 min, relative to 100 μg/mL colistin
Outline: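 Log-phase cells (overnight LB culture diluted 50×, grown to OD600 0.5) pelleted and resuspended to OD600 1.0 in 5 mM HEPES with 20 mM glucose. Test compound serially diluted in triplicate. NPN stock (0.5 mM in acetone) diluted 12.5× in buffer and added. Fluorescence read after 60 min, ex 355 nm / em 420 nm. Uptake % = (F − buffer blank)/(colistin 100 μg/mL − blank) × 100. Compound + NPN no-cell controls included.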

[12] = system: rat L6 muscle cell line; settings: cited from earlier work

MIC ([1]; BW25113, compound alone): ≥ 200 µg/mL
Compound: N=C(N)c1ccc(OCCCCCOc2ccc(C(=N)N)cc2)cc1 [compound 1, 4,4′-(Pentane-1,5-diylbis(oxy))dibenzimidamide, reference compound]
FICI [2]: 0.313
FICI ([3]; listed as pentamidine (1)): ≤0.188
FICI [4]: 0.375
FICI ([5]; listed as pentamidine (1)): ≤0.250
FICI [6]: 0.375
FICI [7]: ≤0.188
FICI [8]: ≤0.125
FICI [9]: ≤0.125
FICI [10]: ≤0.500

MIC ([1]; BW25113, compound alone): ≥ 200 µg/mL
Compound: N=C(N)c1ccc(OCCCOc2ccc(C(=N)N)cc2)cc1 [compound 9, 4,4′-(Propane-1,3-diylbis(oxy))dibenzimidamide]

MIC ([1]; BW25113, compound alone): 200 µg/mL (≈ 543 µM)
Compound: N=C(N)c1ccc(OCCCCCCCOc2ccc(C(=N)N)cc2)cc1 [compound 10, 4,4′-(Heptane-1,7-diylbis(oxy))dibenzimidamide]

MIC ([1]; BW25113, compound alone): > 200 µg/mL
Compound: N=C(N)c1ccc(OCCSCCOc2ccc(C(=N)N)cc2)cc1 [compound 15, 4,4′-((Thiobis(ethane-2,1-diyl))bis(oxy))dibenzimidamide]

MIC ([1]; BW25113, compound alone): > 200 µg/mL
Compound: N=C(N)c1ccc(OCCS(=O)(=O)CCOc2ccc(C(=N)N)cc2)cc1 [compound 16, 4,4′-((Sulfonylbis(ethane-2,1-diyl))bis(oxy))dibenzimidamide]

MIC ([1]; BW25113, 20 h, compound alone): > 200 µg/mL
Compound: N=C(N)c1ccc(OCc2ccccc2COc2ccc(C(=N)N)cc2)cc1 [compound 21, 4,4′-((1,2-Phenylenebis(methylene))bis(oxy))dibenzimidamide]
NPN uptake (OM disruption), in words [11]: dose-dependent increase in the fluorescent signal

MIC ([1]; BW25113, 20 h, compound alone): > 200 µg/mL
Compound: N=C(N)c1ccc(OCc2cccc(COc3ccc(C(=N)N)cc3)c2)cc1 [compound 22, 4,4′-((1,3-Phenylenebis(methylene))bis(oxy))dibenzimidamide]
FICI [2]: 0.094
FICI [3]: 0.313
FICI [4]: 0.250
FICI [5]: 0.188
FICI [6]: 0.313
NPN uptake (OM disruption), in words [11]: dose-dependent increase in the fluorescent signal; also recorded: stronger effect than PMBN

Compound: N=C(N)c1cccc(OCc2ccc(COc3cccc(C(=N)N)c3)cc2)c1 [compound 23b, 3,3′-[1,4-Phenylenebis(methyleneoxy)]dibenzenecarboximidamide]
FICI [2]: 0.156

Compound: N=C(N)c1ccc(OCc2ccc3ccc(COc4ccc(C(=N)N)cc4)cc3c2)cc1 [compound 24, 4,4′-((Naphthalene-2,7-diylbis(methylene))bis(oxy))dibenzimidamide]
toxicity against a rat L6 muscle cell line [12]: significant toxicity
